Compound activity: PubChem, Sanford-Burnham Center for Chemical Genomics
A selection: hits, their analogues and other compounds. The true share with any hit is near 4.4%.
NR3A LBD binder – NR3A (human) ligand-binding domain modulation | NR3A LBD differential scanning fluorimetry, Tm shift; 0% = protein alone, 100% = glycine-bound protein | Tm shift relative to glycine control, % at 25 µM | 340,000 tested, 2.5% active;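 active = melting temperature shift of at least 10% of the positive control shift, at one fixed dose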
SENP1 FRET inh – SENP1 (human) catalytic domain inhibition | 360,000 tested, 0.21% active | Q9P0U3 | AID 624204 | inhibition, % at 10 µM | recombinant SENP1 catalytic domain, CyPet-SUMO1-YPet FRET cleavage;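 active = inhibition at least 30% at 10 µM, raw YFP signal under a set limit, fluorescence ratio 0.5 to 1.5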
Target sequence (Q9P0U3 419-644 limits assumed): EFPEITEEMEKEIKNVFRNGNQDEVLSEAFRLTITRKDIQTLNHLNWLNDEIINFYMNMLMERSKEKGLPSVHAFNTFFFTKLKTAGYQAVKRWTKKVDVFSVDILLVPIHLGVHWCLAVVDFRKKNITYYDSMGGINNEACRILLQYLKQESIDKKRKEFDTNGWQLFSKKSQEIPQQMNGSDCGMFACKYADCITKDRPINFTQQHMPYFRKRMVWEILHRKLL
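material = recombinant human SENP1 catalytic domain, His6-tagged | quantity = 20 pM enzyme | reagent = 25 nM SUMO1 FRET substrate | compound dosing = 10 µM single point, 0.5% DMSO | timing = 50 min enzyme reaction, room temperature, light-protected | detection = FRET, CFP and YFP emission | control set = no-enzyme low, enzyme-DMSO high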
MPTP inh – blocks calcium-induced mitochondrial swelling | isolated mouse mitochondria, Ca2+ swelling absorbance, 30 min | inhibition, % at 10 µM | 360,000 tested, 1.4% active;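 active = inhibition of 50% or more, scaled per plate between neutral and stimulator controls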
EBI2 block – blocks human EBI2 receptor beta-arrestin signaling; EBI2 beta-arrestin recruitment, luminescence, 7a,25-OHC stimulated; inhibition, % at 5 µM; 360,000 tested, 0.81% active; AID 651636; P32249; in the data active = inhibition above about 38%;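 also: enzyme fragment complementation signal reports receptor beta-arrestin coupling in cells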
Target sequence (P32249 whole entry, looked up, the tested form may be a part): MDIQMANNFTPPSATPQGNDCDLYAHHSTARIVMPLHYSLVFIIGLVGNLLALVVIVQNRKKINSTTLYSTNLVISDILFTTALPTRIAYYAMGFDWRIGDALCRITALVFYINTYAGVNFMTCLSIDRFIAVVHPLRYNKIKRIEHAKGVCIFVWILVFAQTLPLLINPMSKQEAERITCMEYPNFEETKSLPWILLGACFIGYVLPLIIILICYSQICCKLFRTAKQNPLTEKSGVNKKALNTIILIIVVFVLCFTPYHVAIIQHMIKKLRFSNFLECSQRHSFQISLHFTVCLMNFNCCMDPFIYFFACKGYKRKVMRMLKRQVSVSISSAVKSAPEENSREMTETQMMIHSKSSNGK
A number is an active result; 0 = inactive; - = not tested or not shown.

SMILES | NR3A LBD binder | SENP1 FRET inh | MPTP inh | EBI2 block
COC(=O)C1=CN(c2ccc(F)cc2)C(N)=C(C#N)C1c1cccc(OC)c1OC (stereo not drawn) | - | 0 | 0 | 0
O=C(N/N=C\C=C\c1ccco1)c1cc(-c2ccc3ccccc3c2)n[nH]1 | 15 | 0 | 0 | 0
CCONc1ncnc2nonc12 | 0 | 0 | 0 | 0
Nc1ccc(C(=O)Nc2ccc(NC(=O)c3ccco3)c(O)c2)cc1 | 22 | 0 | 0 | 0
O=C(Nc1ccc2nsnc2c1)c1ccc2c(c1)OCO2 | 14 | 0 | 0 | 0
COc1ccc(C(=O)/C=C2/C(=O)Nc3ccccc32)c(OC)c1 | 0 | 0 | 0 | 80
NS(=O)(=O)c1ccc2nc(NC(=O)c3ccc4ncsc4c3)sc2c1 | 30 | 0 | 0 | 0
Cc1ccc(C(=O)N2CCN(S(=O)(=O)N3CCCCCC3)CC2)cc1 | 0 | 0 | 0 | 0
CC(C)C[C@H]1CNC(=S)N1CC1CCCN1C[C@H](CC(C)C)N1C[C@H](Cc2ccc(O)cc2)N(CC2CCCCC2)C1=S (stereo partly drawn) | 12 | 0 | 0 | 0
CN(C)c1ccc(C(CNS(=O)(=O)c2ccc(F)c(F)c2)c2c[nH]c3ccccc23)cc1 (stereo not drawn) | 23 | 0 | 0 | 0
CSC1=NSC2=NC(=O)/C(=C\c3ccc(OC(=O)c4ccco4)cc3)C(=N)N12 | 0 | 0 | 0 | 0
COc1cccc(-c2nn(-c3ccc(C)cc3)cc2C(=O)N(C)CC(=O)Nc2cccc(F)c2)c1 | 13 | 0 | 0 | 0
CCCCOc1ccc(/C=N/NC(=O)c2csc(C)c2C)cc1 | 28.1 | 0 | 0 | 0
N#CCC(=O)Nc1ccc(C(=O)Nc2ccc3c(c2)OCO3)cc1 | 29 | 0 | 0 | 0
COc1ccc(OC)c(CNC(=O)CCN2C(=O)COc3ccccc32)c1 | 0 | 0 | 0 | 0
O=C(CSc1nnc(-c2cccs2)o1)c1cccs1 | 0 | 0 | 0 | 0
COc1ccc(-c2cc(C(=O)Nc3sc4c(c3C#N)CCCC4)c3ccccc3n2)cc1 | 0 | 0 | 0 | 0
CO/N=C/CC(=O)c1cnc(-c2ccccc2)s1 | 0 | 0 | 0 | 0
COC(=O)[C@]1(C)N[C@H](CN(C)C(=O)Nc2ccc(C(F)(F)F)cc2)[C@@H]2C(=O)N(C)C(=O)[C@@H]21 | 0 | 0 | 0 | 0
COc1cc(C(=O)NCC(c2cccs2)N2CCOCC2)ccc1OCc1ccccc1 (stereo not drawn) | - | 0 | 0 | 0
COc1ccc2cc3cc(C(=O)Nc4ccc5c(c4)OCCO5)oc3nc2c1 | 26 | 0 | 0 | 0
O=C(CSc1nc2ccccc2c(=O)n1-c1ccc(F)cc1F)c1c[nH]c2ccccc12 | 19 | 0 | 0 | 0
Cc1cnnn1-c1ccc(C(=O)CCl)cc1 | 0 | 0 | 0 | 0
COc1c2occc2c(OC)c2c(=O)cc(C(F)(F)F)oc12 | 16 | 0 | 0 | 0
Nc1nonc1-n1nnc(C(=O)N/N=C/c2ccc(Br)cc2)c1CSC1=NCCS1 | 0 | 0 | 0 | 0
SMILES | NR3A LBD binder | SENP1 FRET inh | MPTP inh | EBI2 block
CCOc1ccc(Oc2ccc(NC(=O)[C@@H](NC(N)=O)[C@@H](C)CC)cc2)cc1 | 0 | 0 | 0 | 0
O=C(c1ccccc1)N1CCN(c2ccc([N+](=O)[O-])c(N3CCOCC3)c2)CC1 | 0 | 0 | 0 | 0
O=C(CSc1nc2ccccc2[nH]1)c1c[nH]c2ccccc12 | 14 | 0 | 0 | 0
Cn1c2ccccc2c(=O)c2cc(C#Cc3cccc(N)c3)ccc21 | 22 | 0 | 0 | 0
Cc1ccc(O)c(-c2cc(-c3cccc(Br)c3)n[nH]2)c1 | 28 | 0 | 0 | 0
COc1ccc(N(CC(=O)N/N=C/c2ccc(OC3CSC3)cc2)S(=O)(=O)c2ccccc2)cc1 | 16 | 0 | 0 | 0
COc1ccc(Nc2nc(-c3cccs3)nc3ccccc23)cc1 | 27 | 0 | 0 | 0
COc1ccc(Cn2c(C3CC3)nc3ccc(NC(=O)c4cccnc4)cc3c2=O)cc1 | 0 | 0 | 0 | 53
C/C(=N/NC(=O)CN1CCN(S(=O)(=O)c2ccc(C)cc2)CC1)c1cccc(O)c1 | 0 | 0 | 0 | 0
Cc1ccc(NC(=O)c2cc(S(=O)(=O)NCC3CCCO3)ccc2F)cc1 (stereo not drawn) | - | 0 | 0 | 0
CCC(C)N(C(=O)Cn1nnc2ccccc21)C(C(=O)Nc1ccc(F)cc1)c1cccc(OC)c1 (stereo not drawn) | 0 | 0 | 0 | 0
Nc1nonc1-n1nnc(C(=O)N/N=C/c2ccoc2)c1CSc1ccccc1 | 16 | 0 | 0 | 0
Cc1ccc(-n2nc3ccc(NC(=O)C(C)C)cc3n2)cc1 | 0 | 0 | 0 | 0
O=C(CNC(=S)N(Cc1ccccc1F)C1CCCCC1)NC1CC1 | 11 | 0 | 0 | 0
O=C(Nc1ccc2oc(-c3ccccc3Cl)nc2c1)c1cncc(Br)c1 | 12 | 0 | 0 | 0
CN(CC(=O)Nc1ccc(F)cc1)C(=O)C1CCN(C(=O)Nc2ccccc2)CC1 | 0 | 0 | 0 | 0
COc1ccc2cc(C(=O)Nc3ccc(S(N)(=O)=O)cc3)sc(=O)c2c1OC | 23 | 0 | 0 | 0
CC(=O)Nc1ccc(S(=O)(=O)N(C)CC(=O)OCC(=O)N2CCCC2=O)cc1 | 17 | 0 | 0 | 0
O=C(O)c1cc(NC(=O)c2ccc3c(c2)C(=O)N(Cc2ccccc2)C3=O)cc(C(=O)O)c1 | 14 | 0 | 0 | 0
CC(=O)C12CCCCC1CC1[C@@H]3CC(C)C4=CC(=O)CC[C@]4(C)C3CC[C@@]12C (stereo partly drawn) | 22 | 0 | 0 | 0
Nc1cc(-c2ccncc2)c[nH]c1=O | 13 | 0 | 0 | 0
Cc1ccc(NS(=O)(=O)c2ccc(NC(=O)c3cccs3)cc2)c(C)c1 | 29.3 | 0 | 0 | 0
COc1cc(OC)c2ccc(=O)oc2c1C(CCN1CCOCC1)c1ccc2c(c1)OCO2 (stereo not drawn) | 15.4 | 0 | 0 | 0
O=C(NCc1ccccc1)c1ccc(NC(=O)c2ccco2)cc1 | 19 | 0 | 0 | 0
Cc1c(NC(=O)C(C)Sc2ncnc3ccccc23)c(=O)n(-c2ccccc2)n1C (stereo not drawn) | 0 | 0 | 0 | 0
SMILES | NR3A LBD binder | SENP1 FRET inh | MPTP inh | EBI2 block
CCOc1ccc(-c2ccc(/C=C3/C(=N)N4C=CSC4=NC3=O)o2)c([N+](=O)[O-])c1 | 14 | 0 | 0 | 0
O=S(=O)(Nc1ccc(-c2csc(-c3ccccc3)n2)cc1)c1ccccc1 | 20.4 | 0 | 0 | 0
CC1=CCC(C(=O)O)C(C(=O)Nc2ccc(-c3nc4ccc(C)cc4s3)cc2)C1 (stereo not drawn) | 0 | 0 | 0 | 0
O=C(COC(=O)/C=C/c1ccc(Cl)cc1)NC1CCCCCC1 | 0 | 0 | 0 | 0
C[C@H](NC(=O)C1CCN(S(=O)(=O)c2ccccc2)CC1)C(=O)NC1CC1 | - | 0 | 0 | 0
CN(CCC(=O)Nc1ccc(Br)cc1)Cc1ccccc1 | 0 | 0 | 0 | 0
Cc1ccc(NC(=O)c2ccc(Nc3ccccc3F)nc2)cc1 | 30.4 | 0 | 0 | 0
